What all share (type): functional, cell-based
The target in assay [1] is Proteinase-activated receptor 2 (Homo sapiens) (UniProt P55085). Briefly: Agonist activity at PAR2 in human 16HBE14o cells assessed as activated cells at 100 uM by intracellular calcium mobilization fura-2-AM assay. The method, boiled down:
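16HBE14o- cells were grown 5–7 days on matrix-coated coverslips, loaded with fura-2, and imaged by digital microscopy over 3 min (80–100 cells). A cell counted as activated if [Ca2+]i rose to ≥200 nM from a resting 50–75 nM, scored as % of cells. Doses ran from 100 μM down to 250 nM. EC50 came from % responding. Mean ± SEM, N ≥ 2 at 100 μM, N ≥ 4 otherwise.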
In general terms: Calcium assays in cells follow changes in intracellular calcium, usually with a dye or a luminescent sensor.

For assay [2] the target is unchanged. As to the kind of experiment: Agonist activity at PAR2 in human 16HBE14o cells assessed as activated cells at […] by intracellular calcium mobilization fura-2-AM assay.
Assay [3] has the same target. As to the kind of experiment: Agonist activity at PAR2 in human 16HBE14o cells assessed as increase in intracellular calcium levels at […] by in vitro physiological response assay.
Assay [4] has the same target. Briefly: Agonist activity at human PAR2 expressed in human HeLa cells assessed as increase in intracellular calcium levels at 5 uM by fura-2-AM dye based digital imaging microscopy.
Assay [5] has the same target. Briefly: Agonist activity at human PAR2 expressed in rat kNRK cells assessed as increase in intracellular calcium levels at 5 uM by fura-2-AM dye based digital imaging microscopy. The gist of the method:
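Cells transfected with human PAR2 (HeLa-PAR2 or kNRK-PAR2) were compared with low-expressing or plasmid-control cells of the same line. Cells were grown on matrix-coated coverslips and loaded with fura-2. 5 μM agonist was added, and mean [Ca2+]i of all cells in the field (~90) was imaged every 0.6 s, ± SEM.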

For 13 molecules, Activity results are on record in ChEMBL document CHEMBL1687892, “Potent agonists of the protease activated receptor 2 (PAR2)” (J Med Chem, 2011).

Calls of active or inactive are those of the source. The calls are words filed in the database; no cut-off is given here.

Sequence of Proteinase-activated receptor 2 (Homo sapiens) (P55085 whole entry): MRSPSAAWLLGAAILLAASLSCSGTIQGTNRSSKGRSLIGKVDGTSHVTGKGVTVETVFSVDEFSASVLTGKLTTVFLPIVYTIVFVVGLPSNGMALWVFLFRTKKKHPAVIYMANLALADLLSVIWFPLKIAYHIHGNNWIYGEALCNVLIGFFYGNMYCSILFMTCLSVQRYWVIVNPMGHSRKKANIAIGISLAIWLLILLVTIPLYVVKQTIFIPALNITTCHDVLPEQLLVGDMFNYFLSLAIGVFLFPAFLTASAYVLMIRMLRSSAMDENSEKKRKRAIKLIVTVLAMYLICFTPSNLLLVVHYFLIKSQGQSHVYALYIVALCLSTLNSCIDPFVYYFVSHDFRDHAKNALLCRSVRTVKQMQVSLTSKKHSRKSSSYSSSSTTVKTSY

As to `CC[C@H](C)[C@H](NC(=O)[C@H](CC(C)C)NC(=O)c1ccnc(N)c1)C(=O)NCC(=O)N[C@@H](CCCNC(=N)N)C(=O)N[C@@H](CC(C)C)C(N)=O`, in assay [1], the result was Active. Moreover, the outcome in assay [2] and in assay [3] was inactive.

Turning to `CC[C@H](C)[C@H](NC(=O)[C@H](CC(C)C)NC(=O)c1cccc2[nH]ccc12)C(=O)NCC(=O)N[C@@H](CCCNC(=N)N)C(=O)N[C@@H](CC(C)C)C(N)=O`, in assay [1], the Activity came to 0%.

For `CC[C@H](C)[C@H](NC(=O)[C@H](CC(C)C)NC(=O)c1cnccn1)C(=O)NCC(=O)N[C@@H](CCCNC(=N)N)C(=O)N[C@@H](CC(C)C)C(N)=O`, the result in assay [1] was Active. Moreover, the outcome in assay [2] was inactive.

As to `CC[C@H](C)[C@H](NC(=O)[C@H](CC(C)C)NC(=O)c1ccc(S(N)(=O)=O)cc1)C(=O)NCC(=O)N[C@@H](CCCNC(=N)N)C(=O)N[C@@H](CC(C)C)C(N)=O`, the result in assay [1] was Active. The result in assay [2] was inactive.

For `CC[C@H](C)[C@H](NC(=O)[C@H](CC(C)C)NC(=O)Cc1c[nH]c2ccccc12)C(=O)NCC(=O)N[C@@H](CCCNC(=N)N)C(=O)N[C@@H](CC(C)C)C(N)=O`, the Activity in assay [1] was 0%.

For `CC[C@H](C)[C@H](NC(=O)[C@H](CC(C)C)NC(=O)c1cccnc1N)C(=O)NCC(=O)N[C@@H](CCCNC(=N)N)C(=O)N[C@@H](CC(C)C)C(N)=O`, the outcome in assay [1] was Active. Further, the outcome in assay [2] and in assay [3] was inactive.

Consider `CC[C@H](C)[C@H](NC(=O)[C@H](CC(C)C)NC(=O)CCN1CCCCC1)C(=O)NCC(=O)N[C@@H](CCCNC(=N)N)C(=O)N[C@@H](CC(C)C)C(N)=O`, for which the Activity in assay [1] stood at 0%.

On to `CC[C@H](C)[C@H](NC(=O)[C@H](CC(C)C)NC(=O)CC#N)C(=O)NCC(=O)N[C@@H](CCCNC(=N)N)C(=O)N[C@@H](CC(C)C)C(N)=O`, for which, in assay [1], the outcome was Active. The outcome in assay [2] was inactive.

As to `CC[C@H](C)[C@H](NC(=O)[C@H](CC(C)C)NC(=O)COCC(=O)O)C(=O)NCC(=O)N[C@@H](CCCNC(=N)N)C(=O)N[C@@H](CC(C)C)C(N)=O`, the Activity in assay [1] stood at 0%.

For the molecule `CC[C@H](C)[C@H](NC(=O)[C@H](CC(C)C)NC(=O)c1csc(N)n1)C(=O)NCC(=O)N[C@@H](CCCNC(=N)N)C(=O)N[C@@H](CC(C)C)C(N)=O`, the result in assay [4] and in assay [5] was Active.

For the molecule `CC[C@H](C)[C@H](NC(=O)[C@H](CC(C)C)NC(=O)c1nc(N)n[nH]1)C(=O)NCC(=O)N[C@@H](CCCNC(=N)N)C(=O)N[C@@H](CC(C)C)C(N)=O`, the outcome in assay [1] was Active. Further, the result in assay [2] and in assay [3] was inactive.

With `CC[C@H](C)[C@H](NC(=O)[C@H](CC(C)C)NC(=O)c1ccc(N)nc1)C(=O)NCC(=O)N[C@@H](CCCNC(=N)N)C(=O)N[C@@H](CC(C)C)C(N)=O`, the outcome in assay [4] and in assay [5] was Active.

Take `CC[C@H](C)[C@H](NC(=O)[C@H](CC(C)C)NC(=O)c1cccnc1O)C(=O)NCC(=O)N[C@@H](CCCNC(=N)N)C(=O)N[C@@H](CC(C)C)C(N)=O`: the Activity in assay [1] turned out to be 0%.
